Data: paper PMC7667462 (Journal of medicinal chemistry, 2019)
Entries after “also recorded” stand apart in the source; their conditions may differ. One block for each molecule: values may come before it.

Tests used:
Clk (Cdc-like kinase) 2 = details: cited from earlier work
pim-1 = pim-1 (Homo sapiens, UniProt P11309); assay: kinase selectivity profiling, residual kinase activity; assay type: biochemical; details: read-out: % inhibition of pim-1
How it was run: (§1)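 The test compound was profiled against a panel of 44 human kinases, with ATP set to the Km of each kinase. Remaining activity was read as % inhibition of each kinase.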

EphA4 = EphA4 (Homo sapiens, UniProt P54764); assay: as above; assay type: biochemical; details: read-out: % inhibition of EphA4
EphA4, sequence (P54764 20-986): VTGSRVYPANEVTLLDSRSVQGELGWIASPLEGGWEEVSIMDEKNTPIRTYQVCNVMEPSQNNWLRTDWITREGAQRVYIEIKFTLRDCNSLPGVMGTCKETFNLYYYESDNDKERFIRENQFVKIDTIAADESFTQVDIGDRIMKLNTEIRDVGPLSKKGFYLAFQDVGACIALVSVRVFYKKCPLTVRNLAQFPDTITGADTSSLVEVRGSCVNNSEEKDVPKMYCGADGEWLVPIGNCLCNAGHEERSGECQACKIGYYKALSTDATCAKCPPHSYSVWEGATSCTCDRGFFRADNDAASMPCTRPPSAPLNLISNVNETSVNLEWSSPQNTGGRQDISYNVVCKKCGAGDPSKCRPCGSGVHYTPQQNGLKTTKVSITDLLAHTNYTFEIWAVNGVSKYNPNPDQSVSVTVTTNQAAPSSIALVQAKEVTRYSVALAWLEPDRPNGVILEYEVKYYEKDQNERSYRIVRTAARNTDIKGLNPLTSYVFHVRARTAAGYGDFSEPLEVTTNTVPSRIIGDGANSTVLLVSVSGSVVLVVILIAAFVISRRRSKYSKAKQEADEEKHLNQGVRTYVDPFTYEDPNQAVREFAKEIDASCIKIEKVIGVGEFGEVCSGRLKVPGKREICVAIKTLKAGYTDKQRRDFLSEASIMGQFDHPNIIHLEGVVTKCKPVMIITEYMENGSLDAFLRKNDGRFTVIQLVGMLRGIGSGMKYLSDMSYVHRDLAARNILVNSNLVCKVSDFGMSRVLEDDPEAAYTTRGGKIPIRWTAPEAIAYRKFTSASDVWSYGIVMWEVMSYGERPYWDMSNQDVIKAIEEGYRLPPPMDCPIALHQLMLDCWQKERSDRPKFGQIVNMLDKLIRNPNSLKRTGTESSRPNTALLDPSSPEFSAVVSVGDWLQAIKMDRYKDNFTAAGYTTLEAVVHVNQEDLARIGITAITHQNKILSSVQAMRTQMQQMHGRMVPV
How it was run: as §1

CK2α [1] = biological target: T1, CK2α (Homo sapiens, UniProt P68400); assay: as above; assay type: biochemical; details: compound at 50 μM
T1 sequence (P68400 whole entry): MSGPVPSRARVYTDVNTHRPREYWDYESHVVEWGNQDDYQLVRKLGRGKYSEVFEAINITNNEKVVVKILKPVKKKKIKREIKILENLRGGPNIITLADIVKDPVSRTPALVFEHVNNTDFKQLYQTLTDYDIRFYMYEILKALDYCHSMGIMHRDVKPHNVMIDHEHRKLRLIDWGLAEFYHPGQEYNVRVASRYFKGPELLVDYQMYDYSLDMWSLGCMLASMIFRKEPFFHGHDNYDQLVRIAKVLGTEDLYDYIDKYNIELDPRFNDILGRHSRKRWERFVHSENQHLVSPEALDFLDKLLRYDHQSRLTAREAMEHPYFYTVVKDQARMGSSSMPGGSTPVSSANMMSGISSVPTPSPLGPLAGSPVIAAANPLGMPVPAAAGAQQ
How it was run: as §1

CK2α [2] = biological target: T1, CK2α; assay: CK2 radiometric kinase assay; assay type: biochemical; details: compared with compound 2
water solubility = assay type: physicochemical; details: qualitative, relative to the other compounds of the series
CK2α [3] = biological target: T1, CK2α; assay: NMR Saturation Transfer Difference; assay type: binding; details: compound 500 μM, CK2α 5 μM
CK2α^1–335 = biological target: T2, CK2α^1–335 (Homo sapiens, UniProt P68400); assay: native mass spectrometry binding and competition; details: 10 μM CK2α; for binding stoichiometry to CK2α by native mass spectrometry: 100 μM IP6 or 10–40 μM 6, 5% DMSO
T2 sequence (P68400 1-335): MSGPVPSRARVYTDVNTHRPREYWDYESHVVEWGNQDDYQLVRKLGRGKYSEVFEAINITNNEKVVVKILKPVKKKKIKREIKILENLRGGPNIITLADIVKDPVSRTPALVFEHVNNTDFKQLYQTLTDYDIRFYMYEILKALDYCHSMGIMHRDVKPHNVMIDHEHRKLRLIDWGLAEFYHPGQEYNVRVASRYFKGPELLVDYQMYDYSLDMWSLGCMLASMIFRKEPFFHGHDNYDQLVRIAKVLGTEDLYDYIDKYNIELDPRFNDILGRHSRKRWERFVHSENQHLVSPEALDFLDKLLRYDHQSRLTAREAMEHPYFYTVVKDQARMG

CK2α2β2 holoenzyme = CK2α2β2 holoenzyme (Homo sapiens, UniProt P68400); assay: CK2 radiometric kinase assay, holoenzyme versus CK2α; assay type: biochemical; details: CK2β-independent peptide substrate
CK2α2β2 holoenzyme, sequence (P68400 whole entry): as the sequence (P68400 whole entry) above
CK2α2β2 holoenzyme, sequence (P67870 whole entry partner): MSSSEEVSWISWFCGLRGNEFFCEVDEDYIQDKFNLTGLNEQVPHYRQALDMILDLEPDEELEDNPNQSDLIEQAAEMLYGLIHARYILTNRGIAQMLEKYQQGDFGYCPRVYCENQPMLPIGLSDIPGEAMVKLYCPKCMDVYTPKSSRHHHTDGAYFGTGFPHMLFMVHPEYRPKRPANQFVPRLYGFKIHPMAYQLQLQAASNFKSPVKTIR
How it was run: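 Radiometric CK2 assay comparing isolated human recombinant CK2α with the CK2α₂β₂ holoenzyme across increasing test compound concentrations, using a CK2β-independent peptide substrate. ATP was 100 μM unless stated otherwise.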

GSK3β = GSK3β (Homo sapiens, UniProt P49841); assay: kinase selectivity profiling, residual kinase activity; assay type: biochemical; details: read-out: % inhibition of GSK3β
GSK3β, sequence (P49841 whole entry): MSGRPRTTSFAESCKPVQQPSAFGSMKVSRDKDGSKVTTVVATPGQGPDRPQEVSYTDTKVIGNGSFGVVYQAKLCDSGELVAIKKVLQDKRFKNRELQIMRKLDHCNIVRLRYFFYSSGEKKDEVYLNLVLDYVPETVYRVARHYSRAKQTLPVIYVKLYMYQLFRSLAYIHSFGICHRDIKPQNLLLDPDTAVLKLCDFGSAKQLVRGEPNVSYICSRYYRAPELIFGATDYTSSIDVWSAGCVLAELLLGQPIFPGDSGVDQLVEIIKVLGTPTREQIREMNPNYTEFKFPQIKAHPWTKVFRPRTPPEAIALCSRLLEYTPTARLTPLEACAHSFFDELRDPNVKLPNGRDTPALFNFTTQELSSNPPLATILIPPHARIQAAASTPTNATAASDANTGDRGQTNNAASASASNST
How it was run: as §1

ACVR1 (ALK2) = biological target: T3, ACVR1 (ALK2) (Homo sapiens, UniProt Q04771); assay: as above; assay type: biochemical; details: read-out: % inhibition of ACVR1
T3 sequence (Q04771 21-509): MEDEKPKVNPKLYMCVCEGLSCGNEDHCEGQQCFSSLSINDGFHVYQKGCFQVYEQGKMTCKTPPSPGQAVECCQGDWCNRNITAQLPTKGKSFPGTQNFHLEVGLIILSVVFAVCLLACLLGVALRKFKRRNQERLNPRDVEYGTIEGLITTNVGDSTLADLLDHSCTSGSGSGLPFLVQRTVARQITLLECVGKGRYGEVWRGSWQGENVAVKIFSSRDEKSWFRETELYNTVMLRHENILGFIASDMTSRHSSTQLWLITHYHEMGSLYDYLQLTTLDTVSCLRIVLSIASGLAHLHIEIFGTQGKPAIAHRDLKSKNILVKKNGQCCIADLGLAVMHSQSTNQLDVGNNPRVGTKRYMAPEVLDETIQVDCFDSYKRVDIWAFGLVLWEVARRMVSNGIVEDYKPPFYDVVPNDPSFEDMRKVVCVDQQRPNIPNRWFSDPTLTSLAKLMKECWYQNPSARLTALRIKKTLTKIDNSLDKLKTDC
How it was run: as §1

Dyrk1A = Dyrk1A (Homo sapiens, UniProt Q13627); assay: as above; assay type: biochemical; details: read-out: % inhibition of Dyrk1A
How it was run: as §1

Clk2 = Clk2 (Homo sapiens, UniProt P49760); assay: as above; assay type: biochemical; details: read-out: % inhibition of Clk2
Clk2, sequence (P49760 whole entry): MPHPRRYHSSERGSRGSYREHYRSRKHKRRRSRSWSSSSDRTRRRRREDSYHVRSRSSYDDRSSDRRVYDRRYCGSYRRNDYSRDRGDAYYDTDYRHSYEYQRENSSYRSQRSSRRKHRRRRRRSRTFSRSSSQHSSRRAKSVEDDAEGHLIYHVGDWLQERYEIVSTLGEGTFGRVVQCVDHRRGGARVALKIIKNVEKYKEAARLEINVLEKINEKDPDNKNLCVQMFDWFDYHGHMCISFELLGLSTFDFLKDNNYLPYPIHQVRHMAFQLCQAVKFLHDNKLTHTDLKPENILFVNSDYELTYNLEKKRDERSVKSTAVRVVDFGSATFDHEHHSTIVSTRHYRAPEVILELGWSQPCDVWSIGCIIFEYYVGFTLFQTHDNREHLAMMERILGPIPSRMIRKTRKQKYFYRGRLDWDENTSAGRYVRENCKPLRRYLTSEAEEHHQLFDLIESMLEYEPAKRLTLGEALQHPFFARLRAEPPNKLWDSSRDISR
How it was run: as §1

Clk4 = Clk4 (Homo sapiens, UniProt Q9HAZ1); assay: as above; assay type: biochemical; details: read-out: % inhibition of Clk4
Clk4, sequence (Q9HAZ1 whole entry): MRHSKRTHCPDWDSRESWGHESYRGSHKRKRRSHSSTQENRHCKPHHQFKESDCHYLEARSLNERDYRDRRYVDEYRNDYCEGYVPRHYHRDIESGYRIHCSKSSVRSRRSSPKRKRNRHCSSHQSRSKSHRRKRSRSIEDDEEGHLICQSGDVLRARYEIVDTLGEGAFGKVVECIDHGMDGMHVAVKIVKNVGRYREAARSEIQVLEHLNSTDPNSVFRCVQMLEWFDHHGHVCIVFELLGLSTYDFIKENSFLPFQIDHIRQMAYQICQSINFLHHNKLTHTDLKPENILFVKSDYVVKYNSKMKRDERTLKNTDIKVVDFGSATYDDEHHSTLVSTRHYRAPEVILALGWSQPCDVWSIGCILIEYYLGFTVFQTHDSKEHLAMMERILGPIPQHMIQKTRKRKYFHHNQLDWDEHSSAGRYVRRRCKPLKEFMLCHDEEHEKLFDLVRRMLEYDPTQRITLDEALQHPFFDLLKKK
How it was run: as §1

MLCK (MLCK2) = biological target: T4, MLCK (MLCK2) (Homo sapiens, UniProt Q32MK0); assay: as above; assay type: biochemical; details: read-out: % inhibition of MLCK
T4 sequence (Q32MK0 1-819): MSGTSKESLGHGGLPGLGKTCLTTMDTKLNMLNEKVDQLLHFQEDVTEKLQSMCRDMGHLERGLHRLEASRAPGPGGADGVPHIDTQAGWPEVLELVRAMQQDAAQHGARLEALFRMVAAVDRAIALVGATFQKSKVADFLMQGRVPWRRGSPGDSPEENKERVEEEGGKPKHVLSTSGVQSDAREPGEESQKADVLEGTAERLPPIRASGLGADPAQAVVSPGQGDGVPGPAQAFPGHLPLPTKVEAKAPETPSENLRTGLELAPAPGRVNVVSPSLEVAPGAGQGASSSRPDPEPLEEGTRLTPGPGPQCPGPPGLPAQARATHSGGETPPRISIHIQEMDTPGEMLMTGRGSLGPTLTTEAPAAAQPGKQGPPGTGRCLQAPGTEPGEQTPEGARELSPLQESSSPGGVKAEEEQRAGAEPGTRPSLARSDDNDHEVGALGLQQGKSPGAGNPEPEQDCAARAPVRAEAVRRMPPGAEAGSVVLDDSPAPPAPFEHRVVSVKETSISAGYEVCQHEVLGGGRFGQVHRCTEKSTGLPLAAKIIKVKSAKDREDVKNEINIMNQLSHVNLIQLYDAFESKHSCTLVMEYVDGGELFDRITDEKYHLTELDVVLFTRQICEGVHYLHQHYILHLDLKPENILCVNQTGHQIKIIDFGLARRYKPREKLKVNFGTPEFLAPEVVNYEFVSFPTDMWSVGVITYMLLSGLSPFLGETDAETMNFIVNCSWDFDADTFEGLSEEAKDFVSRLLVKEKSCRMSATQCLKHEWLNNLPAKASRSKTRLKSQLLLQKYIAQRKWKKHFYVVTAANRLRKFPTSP
How it was run: as §1

pim-1, sequence (P11309 whole entry): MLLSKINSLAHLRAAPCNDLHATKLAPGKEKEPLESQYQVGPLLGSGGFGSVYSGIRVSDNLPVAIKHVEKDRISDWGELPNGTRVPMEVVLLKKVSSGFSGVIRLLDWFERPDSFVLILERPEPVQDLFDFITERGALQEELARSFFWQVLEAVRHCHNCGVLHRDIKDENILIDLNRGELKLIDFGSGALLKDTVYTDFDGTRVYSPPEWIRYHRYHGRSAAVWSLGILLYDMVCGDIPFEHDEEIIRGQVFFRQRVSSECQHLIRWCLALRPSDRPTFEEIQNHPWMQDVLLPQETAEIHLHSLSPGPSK

SMILES: O=C(O)c1ccc2c(c1)nc(Nc1cccc(Cl)c1)c1ccncc12 [CX-4945, 5-(3-chlorophenylamino)benzo[c][2,6]naphthyridine-8-carboxylic acid]
IC50 (Clk (Cdc-like kinase) 2): 4 nM

inhibition at 50 µM (pim-1): 54%
inhibition at 50 µM (EphA4): 55%
inhibition of CK2α (CK2α [1]): full inhibition
SMILES: O=C(O)c1ccc(Nc2nc(-c3cccc([N+](=O)[O-])c3)cs2)cc1 [Compound 2, 4-((4-(3-nitrophenyl)thiazol-2-yl)amino)benzoic acid]

CK2α inhibitory activity, in words (SAR) (CK2α [2]): significant loss of activity
SMILES: COC(=O)c1ccc(Nc2nc(-c3cccc([N+](=O)[O-])c3)cs2)cc1 [Compound 4, 4-[4-(3-Nitro-phenyl)-thiazol-2-ylamino]-benzoic acid methyl ester]

STD NMR competition with CX-4945 for binding to CK2α (CK2α [3]; CX-4945 100 μM): did not bind to the same site as CX-4945
binding stoichiometry to CK2α by native mass spectrometry (CK2α^1–335): various stoichiometries
native MS competition with IP6 for binding to CK2α (CK2α^1–335; 10 μM compound, 100 μM IP6): competitive ligand of IP6
SMILES: O=C(O)c1ccc(Nc2nc(-c3ccccc3)cs2)cc1 [Compound 6, 4-(4-Phenyl-thiazol-2-ylamino)-benzoic acid]
water solubility (water solubility): superior water solubility; also recorded: relatively good solubility in water
STD NMR competition with AMP-PNP for binding to CK2α (CK2α [3]; AMP-PNP 500 μM): AMP-PNP was not able to bind to CK2α in the presence of 2-aminothiazole 6

CK2α inhibitory activity, in words (SAR) (CK2α [2]): complete lack of activity
SMILES: O=C(O)c1ccc(Nc2nccs2)cc1 [Compound 5, 4-(Thiazol-2-ylamino)-benzoic acid]

binding stoichiometry to CK2α by native mass spectrometry (CK2α^1–335): 1:1 and 1:2 stoichiometry
SMILES: O=P(O)(O)OC1C(OP(=O)(O)O)C(OP(=O)(O)O)C(OP(=O)(O)O)C(OP(=O)(O)O)C1OP(=O)(O)O (stereo not shown) [IP6, inositol hexakisphosphate, reference compound]

SMILES: O=C(O)c1ccc(Nc2nc(-c3ccccn3)cs2)cc1 [Compound 9, 4-(4-Pyridin-2-yl-thiazol-2-ylamino)-benzoic acid]
water solubility (water solubility): superior water solubility; also recorded: relatively good solubility in water

CK2α inhibitory activity, in words (SAR) (CK2α [2]): significant loss of activity
SMILES: O=[N+]([O-])c1cccc(-c2csc(Nc3ccccc3)n2)c1 [Compound 3, [4-(3-Nitro-phenyl)-thiazol-2-yl]-phenyl-amine]

inhibition of CK2α2β2 holoenzyme compared with CK2α (CK2α2β2 holoenzyme): inhibited to the same extent
SMILES: O=C(O)c1cccc(Nc2nc(-c3cccc([N+](=O)[O-])c3)cs2)c1 [Compound 1, 3-((4-(3-nitrophenyl)thiazol-2-yl)amino)benzoic acid]

inhibition at 50 µM (GSK3β): 71%
inhibition at 50 µM (ACVR1 (ALK2)): 66%
inhibition at 50 µM (EphA4): 73%
inhibition at 50 µM (Dyrk1A): ~30%
inhibition at 50 µM (Clk2): ~30%
inhibition at 50 µM (Clk4): 61%
inhibition at 50 µM (MLCK (MLCK2)): 61%
SMILES: O=C(O)c1ccc(Nc2nc(-c3cccc(Br)c3)cs2)cc1 [Compound 7, 4-[4-(3-Bromo-phenyl)-thiazol-2-ylamino]-benzoic acid]
